# Published values of several laboratories.
# Protocols differ between the studies behind these lines.
# UGT1A9: UDP-glucuronosyltransferase 1A9 (UGT1A9, Homo sapiens, UniProt O60656)
Structure (SMILES),tested on,assay,test system,setting,quantity,value
CON=C(N)c1ccc(-c2ccc(-c3ccc(C(N)=NOC)cc3)o2)cc1,"Cytochrome P450 1A1 (CYP1A1, Homo sapiens, UniProt P04798)","enzyme activity, substrate",,,Km,0.5 µM
CC(C)(O)c1cn(-c2ccc(-c3ccc(CO)c(S(C)(=O)=O)c3)cc2)c(Cc2ccccc2Cl)n1,,,"cynomolgus monkey, plasma","intravenous, 0.25 mg/kg, single dose",clearance,61 mL/min/kg
CC(=O)c1cc(C(=O)N[C@@H](C)Cn2ccc(-c3ccc(C#N)c(Cl)c3)n2)[nH]n1,UGT1A9,"enzyme activity, inhibitor","human, liver microsomes",,IC50,> 50 µM
CN(CCC(=O)O)C(=O)c1ccc2c(c1)CC[C@@H]1[C@@H]2CC[C@]2(C)C(c3cncc(F)c3)=CC[C@@H]12,UGT1A9,"enzyme activity, inhibitor",,,IC50,> 30 µM
O=C1CCCCC1=C1Sc2nc3ccc(S(=O)(=O)N4CCCC4)cc3nc2S1,WI-38,"cell growth or viability, MTT",,"25 µM, 24 h",viability,70.8%
CC(C)(O)c1cn(-c2ccc(-c3cc(F)c(CO)c(S(C)(=O)=O)c3)cc2)c(C(C)(C)c2cccc(F)c2Cl)n1,,,"male cynomolgus monkey, plasma","intravenous, 1 mg/kg, single dose",clearance,9.4 mL/min/kg
N#CC(C(=O)Nc1cccc(C(F)(F)F)c1)=C1Sc2nc3ccc(S(=O)(=O)N4CCCC4)cc3nc2S1,WI-38,"cell growth or viability, MTT",,"3.125 µM, 24 h",viability,100%
C[C@H](O)c1cc(C(=O)N[C@@H](C)Cn2ccc(-c3ccc(C#N)c(Cl)c3)n2)n[nH]1,UGT1A9,"enzyme activity, inhibitor","human, liver microsomes",,IC50,> 100 µM
N#Cc1cc(NC(=O)[C@H]2c3ccccc3C(=O)N(CC(F)(F)F)[C@@H]2c2cccnc2)ccc1F,,metabolic stability,"dog, liver microsomes",,half-life,> 4 h
